pIC50: −log10 of the molar value. Active and inactive are the calls of the source. The rule behind the calls is not given here.
Assays:
[1] = biological target: Serine/threonine-protein kinase PAK 2 (Homo sapiens) (UniProt Q13177); test: Inhibition of human PAK2 assessed as remaining activity at 10 uM in presence of ATP by radiometric kinase assay relative to control
[2] = biological target: Serine/threonine-protein kinase Nek2 (Homo sapiens) (UniProt P51955); test: Inhibition of human NEK2a assessed as remaining activity at 10 uM in presence of ATP by radiometric kinase assay relative to control
Chain of Serine/threonine-protein kinase Nek2 (Homo sapiens) (P51955 whole entry): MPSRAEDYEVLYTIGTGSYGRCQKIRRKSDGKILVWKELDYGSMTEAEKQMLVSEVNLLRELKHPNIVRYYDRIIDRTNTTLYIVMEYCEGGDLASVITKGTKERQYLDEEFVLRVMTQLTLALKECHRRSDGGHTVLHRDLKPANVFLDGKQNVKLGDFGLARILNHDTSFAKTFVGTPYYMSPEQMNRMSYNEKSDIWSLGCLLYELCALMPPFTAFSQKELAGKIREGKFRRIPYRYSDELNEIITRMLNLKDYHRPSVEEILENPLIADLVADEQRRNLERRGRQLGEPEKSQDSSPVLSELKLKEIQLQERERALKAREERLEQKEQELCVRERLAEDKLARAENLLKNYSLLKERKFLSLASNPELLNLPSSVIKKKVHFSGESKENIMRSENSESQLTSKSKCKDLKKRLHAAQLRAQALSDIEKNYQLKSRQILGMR

[3] = species on record: Homo sapiens; test: Inhibition of human VEG-FR assessed as remaining activity at 10 uM in presence of ATP by radiometric kinase assay relative to control
[4] = Clearance in BALB/C mouse plasma at 10 mg/kg, po by LC/MS-MS analysis; assay type: ADME, organism-based
Method in brief: (§1)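 Female BALB/c mice received a single 10mg/kg bolus i.v. or p.o. Plasma (and spleen homogenate) extracted with methanol containing internal standards. Concentrations were measured by LC/MS-MS and PK parameters calculated with modelling software.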

[5] = test system: Mus musculus; test: In vivo inhibition of CHK1 in CRTac:Ncr-Fox1 athymic mouse xenografted with human Calu-6 cells assessed as enhanced phosphorylation of CHK1 on S345 at 150 mg/kg, po in presence of gemcitabine and carboplatin by Western blotting analysis; assay type: functional, organism-based
Method in brief: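 Female CRTac:Ncr-Fox1(nu) athymic mice carried s.c. Calu6 xenografts. Tumors were taken 6h after the last inhibitor dose, lysed in CHAPS buffer, and immunoblotted with GAPDH as loading control.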

[6] = biological target: Serine/threonine-protein kinase MARK1 (Homo sapiens) (UniProt Q9P0L2); test: Inhibition of human MARK1 assessed as remaining activity at 10 uM in presence of ATP by radiometric kinase assay relative to control
[7] = Toxicity in Emu-Myc driven transgenic mouse transplant model of B-cell lymphoma assessed as change in water consumption at 150 mg/kg, po administered for 9 days; assay type: organism-based; settings: in vivo, 216 h, time 9 day
[8] = biological target: Protein kinase C gamma type (Homo sapiens) (UniProt P05129); test: Inhibition of human PKC gamma assessed as remaining activity at 10 uM in presence of ATP by radiometric kinase assay relative to control
[9] = biological target: Inhibitor of nuclear factor kappa-B kinase subunit epsilon (Homo sapiens) (UniProt Q14164); test: Inhibition of human IKKe assessed as remaining activity at 10 uM in presence of ATP by radiometric kinase assay relative to control
[10] = Cmax in BALB/C mouse spleen at 10 mg/kg, po by LC/MS-MS analysis; assay type: ADME, organism-based; method in brief: as §1
[11] = Toxicity in Emu-Myc driven transgenic mouse transplant model of B-cell lymphoma assessed as reduction in weight of the inguinal lymph nodes at 150 mg/kg, po administered for 9 days; assay type: organism-based; settings: in vivo, 216 h, time 9 day
[12] = biological target: Ribosomal protein S6 kinase alpha-3 (Homo sapiens, UniProt P51812); test: Inhibition of human RSK2 by FRET based Z-LYTE kinase assay
[13] = biological target: Mitogen-activated protein kinase kinase kinase 1 (Homo sapiens) (UniProt Q13233); test: Inhibition of human MEKK1 assessed as remaining activity at 10 uM in presence of ATP by radiometric kinase assay relative to control
Chain of Mitogen-activated protein kinase kinase kinase 1 (Homo sapiens) (Q13233 whole entry): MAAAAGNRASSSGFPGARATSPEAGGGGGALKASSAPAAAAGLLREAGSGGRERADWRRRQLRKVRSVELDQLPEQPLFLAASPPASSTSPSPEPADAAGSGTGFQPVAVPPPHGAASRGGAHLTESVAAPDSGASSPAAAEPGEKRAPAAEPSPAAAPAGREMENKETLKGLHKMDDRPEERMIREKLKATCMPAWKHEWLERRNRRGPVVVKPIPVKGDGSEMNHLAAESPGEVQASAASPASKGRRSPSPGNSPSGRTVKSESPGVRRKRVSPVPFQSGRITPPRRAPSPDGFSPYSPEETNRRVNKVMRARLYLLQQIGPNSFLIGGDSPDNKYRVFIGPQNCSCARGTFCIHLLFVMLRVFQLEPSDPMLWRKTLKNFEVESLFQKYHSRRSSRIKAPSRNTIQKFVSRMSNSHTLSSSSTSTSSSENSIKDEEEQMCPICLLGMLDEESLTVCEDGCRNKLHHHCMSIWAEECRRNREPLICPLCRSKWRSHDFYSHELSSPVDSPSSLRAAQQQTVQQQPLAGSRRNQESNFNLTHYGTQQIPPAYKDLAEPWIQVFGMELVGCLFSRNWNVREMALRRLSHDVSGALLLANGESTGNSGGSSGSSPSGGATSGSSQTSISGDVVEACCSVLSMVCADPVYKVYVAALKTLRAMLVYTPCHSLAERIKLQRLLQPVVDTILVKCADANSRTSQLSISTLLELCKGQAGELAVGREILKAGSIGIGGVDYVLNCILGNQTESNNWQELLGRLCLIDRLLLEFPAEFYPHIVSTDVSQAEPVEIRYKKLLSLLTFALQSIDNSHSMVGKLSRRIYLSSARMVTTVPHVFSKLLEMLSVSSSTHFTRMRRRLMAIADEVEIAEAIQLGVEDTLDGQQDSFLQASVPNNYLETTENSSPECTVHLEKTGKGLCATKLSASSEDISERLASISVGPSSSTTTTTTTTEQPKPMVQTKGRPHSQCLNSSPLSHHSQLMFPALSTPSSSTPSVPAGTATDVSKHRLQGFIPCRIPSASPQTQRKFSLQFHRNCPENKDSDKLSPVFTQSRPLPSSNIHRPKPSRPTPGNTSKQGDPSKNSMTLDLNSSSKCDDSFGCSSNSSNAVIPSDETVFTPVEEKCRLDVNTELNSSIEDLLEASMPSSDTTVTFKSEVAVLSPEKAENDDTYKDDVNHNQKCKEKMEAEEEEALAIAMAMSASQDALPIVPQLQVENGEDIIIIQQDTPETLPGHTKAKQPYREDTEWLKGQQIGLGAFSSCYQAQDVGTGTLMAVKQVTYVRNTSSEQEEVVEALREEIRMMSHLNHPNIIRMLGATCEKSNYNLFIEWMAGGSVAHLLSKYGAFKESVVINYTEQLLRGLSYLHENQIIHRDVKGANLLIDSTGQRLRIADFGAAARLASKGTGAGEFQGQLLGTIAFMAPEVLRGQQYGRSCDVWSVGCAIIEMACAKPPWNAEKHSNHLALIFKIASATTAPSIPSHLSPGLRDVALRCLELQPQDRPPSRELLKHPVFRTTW

[14] = test system: HT-29; test: Induction of cell cycle arrest in human HT-29 cells assessed as accumulation of cells at G0/G1 phase at 0.5 uM incubated for 24 hrs by BrdU and PI staining based flow cytometry analysis; assay type: functional
Method in brief: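 HT29 cells exposed for 24h, stained with bromodeoxyuridine and propidium iodide, and cell-cycle distribution measured by flow cytometry.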

[15] = Cmax in BALB/C mouse plasma at 10 mg/kg, po by LC/MS-MS analysis; assay type: ADME, organism-based; method in brief: as §1
[16] = biological target: MAP/microtubule affinity-regulating kinase 3 (Homo sapiens, UniProt P27448); test: Inhibition of human MARK3 assessed as remaining activity at 10 uM in presence of ATP by radiometric kinase assay relative to control
Chain of MAP/microtubule affinity-regulating kinase 3 (P27448 whole entry, looked up): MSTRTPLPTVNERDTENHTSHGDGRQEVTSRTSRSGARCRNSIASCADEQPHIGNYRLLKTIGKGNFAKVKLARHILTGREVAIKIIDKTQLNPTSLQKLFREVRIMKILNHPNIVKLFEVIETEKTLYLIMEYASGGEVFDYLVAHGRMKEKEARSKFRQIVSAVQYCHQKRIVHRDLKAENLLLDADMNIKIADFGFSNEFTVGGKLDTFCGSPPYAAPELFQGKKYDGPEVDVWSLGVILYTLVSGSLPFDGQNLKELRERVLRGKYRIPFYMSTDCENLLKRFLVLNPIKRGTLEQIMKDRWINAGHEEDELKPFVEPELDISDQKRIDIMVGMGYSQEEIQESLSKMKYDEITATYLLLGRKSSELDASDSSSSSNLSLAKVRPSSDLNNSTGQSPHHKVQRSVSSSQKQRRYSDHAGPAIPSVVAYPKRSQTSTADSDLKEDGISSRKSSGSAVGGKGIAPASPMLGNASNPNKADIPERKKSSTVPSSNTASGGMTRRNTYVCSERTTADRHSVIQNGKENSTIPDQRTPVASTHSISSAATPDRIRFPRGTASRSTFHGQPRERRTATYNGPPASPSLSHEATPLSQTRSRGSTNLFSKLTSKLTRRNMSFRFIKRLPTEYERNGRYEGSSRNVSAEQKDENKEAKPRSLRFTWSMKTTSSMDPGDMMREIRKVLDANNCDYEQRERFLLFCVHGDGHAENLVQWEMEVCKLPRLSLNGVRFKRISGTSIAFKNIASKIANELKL

[17] = biological target: Dual specificity tyrosine-phosphorylation-regulated kinase 1A (Homo sapiens) (UniProt Q13627); test: Inhibition of human DYRK1A assessed as remaining activity at 10 uM in presence of ATP by radiometric kinase assay relative to control
[18] = biological target: Mitogen-activated protein kinase 13 (Homo sapiens) (UniProt O15264); test: Inhibition of human p38d MAPK assessed as remaining activity at 10 uM in presence of ATP by radiometric kinase assay relative to control
[19] = biological target: MAP kinase-activated protein kinase 5 (Homo sapiens) (UniProt Q8IW41); test: Inhibition of human PRAK assessed as remaining activity at 10 uM in presence of ATP by radiometric kinase assay relative to control
[20] = biological target: SRSF protein kinase 1 (Homo sapiens) (UniProt Q96SB4); test: Inhibition of human SRPK1 assessed as remaining activity at 10 uM in presence of ATP by radiometric kinase assay relative to control
Chain of SRSF protein kinase 1 (Homo sapiens) (Q96SB4 whole entry): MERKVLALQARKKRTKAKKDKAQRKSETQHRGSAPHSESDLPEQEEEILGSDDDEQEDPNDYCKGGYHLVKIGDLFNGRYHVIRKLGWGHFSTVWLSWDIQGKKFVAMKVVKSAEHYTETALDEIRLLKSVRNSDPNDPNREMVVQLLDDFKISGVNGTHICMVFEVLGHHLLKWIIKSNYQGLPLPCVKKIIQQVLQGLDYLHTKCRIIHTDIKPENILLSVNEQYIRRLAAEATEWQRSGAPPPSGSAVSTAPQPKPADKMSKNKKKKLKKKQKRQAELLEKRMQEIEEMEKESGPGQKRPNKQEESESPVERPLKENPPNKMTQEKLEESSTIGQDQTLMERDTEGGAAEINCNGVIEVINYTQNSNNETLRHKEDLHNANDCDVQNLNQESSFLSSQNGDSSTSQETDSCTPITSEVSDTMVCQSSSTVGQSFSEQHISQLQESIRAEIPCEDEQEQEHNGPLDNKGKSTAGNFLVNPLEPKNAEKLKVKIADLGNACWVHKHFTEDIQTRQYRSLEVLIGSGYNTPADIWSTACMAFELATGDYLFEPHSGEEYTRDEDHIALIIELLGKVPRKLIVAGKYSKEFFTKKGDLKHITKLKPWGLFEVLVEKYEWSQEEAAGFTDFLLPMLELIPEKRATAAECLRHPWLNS

[21] = test system: Mus musculus; test: In vivo inhibition of CHK1 in CRTac:Ncr-Fox1 mouse xenografted with human HT-29 cells assessed as reduction of phosphorylation of CDK1 on Y15 at 100 mg/kg, po administered for 24 hrs by Western blotting analysis; assay type: functional, organism-based
Method in brief: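 HT29 s.c. xenografts in female athymic nude mice. Single gemcitabine dose 100mg/kg i.v. on day 0, then one inhibitor dose 50 or 100mg/kg p.o. (DPTW vehicle) 24h later. Tumors taken 24h after the last dose, western blotted, and signals quantified by normalizing to GAPDH.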

[22] = biological target: Dual specificity tyrosine-phosphorylation-regulated kinase 2 (Homo sapiens) (UniProt Q92630); test: Inhibition of human DYRK2 assessed as remaining activity at 10 uM in presence of ATP by radiometric kinase assay relative to control
Chain of Dual specificity tyrosine-phosphorylation-regulated kinase 2 (Homo sapiens) (Q92630 whole entry): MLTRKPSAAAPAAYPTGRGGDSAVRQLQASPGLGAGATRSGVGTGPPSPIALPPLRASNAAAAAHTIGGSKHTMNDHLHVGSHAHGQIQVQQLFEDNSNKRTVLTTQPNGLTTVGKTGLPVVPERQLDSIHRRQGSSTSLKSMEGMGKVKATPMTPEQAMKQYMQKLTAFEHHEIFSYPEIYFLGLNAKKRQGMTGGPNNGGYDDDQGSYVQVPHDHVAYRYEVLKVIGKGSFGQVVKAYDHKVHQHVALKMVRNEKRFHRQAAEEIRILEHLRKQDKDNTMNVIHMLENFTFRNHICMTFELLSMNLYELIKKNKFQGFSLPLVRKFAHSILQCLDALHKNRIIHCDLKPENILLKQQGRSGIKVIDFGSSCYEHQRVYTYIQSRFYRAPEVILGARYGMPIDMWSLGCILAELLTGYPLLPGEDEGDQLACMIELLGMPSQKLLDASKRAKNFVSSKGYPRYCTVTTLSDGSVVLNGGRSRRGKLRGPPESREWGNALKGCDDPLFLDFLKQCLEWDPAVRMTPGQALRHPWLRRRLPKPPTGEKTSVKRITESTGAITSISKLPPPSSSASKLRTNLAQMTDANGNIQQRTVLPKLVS

[23] = biological target: Calcium/calmodulin-dependent protein kinase kinase 2 (Homo sapiens) (UniProt Q96RR4); test: Inhibition of human CAMKKb assessed as remaining activity at 10 uM in presence of ATP by radiometric kinase assay relative to control
[24] = biological target: Dual specificity mitogen-activated protein kinase kinase 1 (Homo sapiens) (UniProt Q02750); test: Inhibition of human MKK1 assessed as remaining activity at 10 uM in presence of ATP by radiometric kinase assay relative to control
[25] = biological target: Dual specificity protein kinase TTK (Homo sapiens) (UniProt P33981); test: Inhibition of human TTK assessed as remaining activity at 10 uM in presence of ATP by radiometric kinase assay relative to control
Chain of Dual specificity protein kinase TTK (Homo sapiens) (P33981 whole entry): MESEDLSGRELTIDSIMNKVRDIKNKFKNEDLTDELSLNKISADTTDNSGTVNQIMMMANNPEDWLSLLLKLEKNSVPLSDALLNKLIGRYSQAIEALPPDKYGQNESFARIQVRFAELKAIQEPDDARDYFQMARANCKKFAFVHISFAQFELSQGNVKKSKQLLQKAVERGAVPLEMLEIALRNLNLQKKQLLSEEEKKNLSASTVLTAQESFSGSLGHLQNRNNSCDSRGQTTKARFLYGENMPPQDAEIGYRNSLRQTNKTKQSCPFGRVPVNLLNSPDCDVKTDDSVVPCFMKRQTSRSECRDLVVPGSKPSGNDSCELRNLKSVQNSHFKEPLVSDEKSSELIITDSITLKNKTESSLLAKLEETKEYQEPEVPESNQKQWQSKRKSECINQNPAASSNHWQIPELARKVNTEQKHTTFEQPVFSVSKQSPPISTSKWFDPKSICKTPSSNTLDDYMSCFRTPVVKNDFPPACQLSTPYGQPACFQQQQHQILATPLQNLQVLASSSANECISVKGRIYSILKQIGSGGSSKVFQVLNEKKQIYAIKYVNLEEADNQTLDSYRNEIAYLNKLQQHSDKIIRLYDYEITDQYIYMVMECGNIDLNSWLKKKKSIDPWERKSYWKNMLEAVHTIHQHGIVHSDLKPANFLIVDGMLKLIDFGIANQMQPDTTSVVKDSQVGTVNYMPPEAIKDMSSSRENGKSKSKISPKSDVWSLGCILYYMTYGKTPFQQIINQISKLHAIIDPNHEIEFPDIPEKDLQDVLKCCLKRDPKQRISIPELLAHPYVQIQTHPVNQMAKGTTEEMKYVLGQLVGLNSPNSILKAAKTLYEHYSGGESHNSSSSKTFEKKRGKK

[26] = Toxicity in Emu-Myc driven transgenic mouse transplant model of B-cell lymphoma assessed as reduction in weight of the mesenteric lymph nodes at 150 mg/kg, po administered for 9 days; assay type: organism-based; settings: in vivo, 216 h, time 9 day
[27] = biological target: Tyrosine-protein kinase Lck (Homo sapiens) (UniProt P06239); test: Inhibition of human Lck assessed as remaining activity at 10 uM in presence of ATP by radiometric kinase assay relative to control
[28] = biological target: NUAK family SNF1-like kinase 1 (Homo sapiens) (UniProt O60285); test: Inhibition of human NUAK1 assessed as remaining activity at 10 uM in presence of ATP by radiometric kinase assay relative to control
[29] = test system: HT-29; test: Induction of apoptosis in human HT-29 cells assessed as increased in cleaved PARP in presence of gemcitabine by Western blotting analysis; assay type: functional, cell-based

Activity [1]: 96%
Activity [2]: 96%
Activity [3]: 13%
CL/F [4]: 36 mL/min/kg
Activity [6]: 43%
Activity [8]: 87%
Activity [9]: 102%
Cmax [10]: 30.1 µM
pIC50 [12]: 6.44
Activity [13]: 77%
Cmax [15]: 1.62 µM
Activity [16]: 13%
Activity [17]: 41%
Activity [18]: 54%
Activity [19]: 71%
Activity [20]: 82%
Activity [22]: 61%
Activity [23]: 73%
Activity [24]: 68%
Activity [25]: 36%
Activity [27]: 78%
Activity [28]: 6%
SMILES: N#Cc1cnc(Nc2cc(NC[C@H]3CNCCO3)c(C(F)(F)F)cn2)cn1 [SRA-737]
Activity [5]: Active
Activity [7]: Non-Toxic
Activity [11]: Toxic
Activity [14]: Active
Activity [21]: Active
Activity [26]: Toxic
Activity [29]: Active

— ChEMBL document CHEMBL5653622 (Oncotarget, 2016)
